Results on 6 compounds are retold here after ChEMBL document CHEMBL1122627, “Synthesis of certain hydroxy analogues of the antimalarial drug primaquine and their in vitro methemoglobin-producing and glutathione-depleting activity in human erythrocytes” (1984).

“And” between values parts separate entries of the source, which are not always exact repeats. Identical values can stand only once.

What all share (assay type): functional
The species named for assay [1] is Homo sapiens. Kind of assay: In vitro decreasing the GSH content in normal in human erythrocytes at 0.05 mM. The essentials:
(§1)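 Blood (30–40 mL) from normal or G6PD-deficient human volunteers, anticoagulated with sodium edetate. Washed erythrocytes suspended to 50% in buffered dextrose saline, incubated with each compound at 37 °C for 2 h. Reaction stopped on ice for 5 min. Cells spun at 1500g for 10 min at 5 °C, washed twice in ice-cold buffered saline dextrose, resuspended to 50%.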

The species entered for assay [2] is Homo sapiens. Kind of assay: In vitro methemoglobin (metHb) forming activity in Glucose-6-phosphate dehydrogenase- (G6PD-) deficient human erythrocytes at 0.05 mM. A digest of the protocol:
as §1

The species entered for assay [3] is Homo sapiens. Kind of assay: In vitro methemoglobin (metHb) forming activity in normal human erythrocytes at 0.05 mM. The essentials: as §1
The species entered for assay [4] is Homo sapiens. Kind of assay: In vitro methemoglobin (metHb) forming activity in normal human erythrocytes. A digest of the protocol:
as §1

For assay [5], the species on record is Homo sapiens. Kind of assay: In vitro decreasing the GSH content in normal in human erythrocytes at 0.01 mM. The essentials: as §1

Take `COc1cc(NC(C)CCCN)c2ncccc2c1` (stereo unspecified) [PRIMAQUINE]: in the assay listed under Homo sapiens [1], the GSH level is 60% and 47.4%. The results for the Methemoglobin in the assay listed under Homo sapiens [2] and in the assay filed under Homo sapiens [3] were 1.3% and 1%, respectively.

With `CC(CCCN)Nc1cc(O)c(O)c2cccnc12` (stereo unspecified) [5-HYDROXYDESMETHYLPRIMAQUINE], the figures for the Methemoglobin in the assay filed under Homo sapiens [3] and in the assay listed under Homo sapiens [4] were 16.3% and 4.2%, respectively.

On to `CC(CCCN)Nc1cc(O)cc2cccnc12` (stereo unspecified), for which, in the assay listed under Homo sapiens [5], the “GSH level (mg)” value is 63.8% and 45.8%. Also, the GSH level in the assay listed under Homo sapiens [1] is 63.4% and 44.8%. The Methemoglobin is 1.7% and 1.2% in the assay listed under Homo sapiens [2]; 1.1% in the assay filed under Homo sapiens [3]; 1.1% in the assay filed under Homo sapiens [4].

Take `COc1cc(N)c2ncccc2c1O`: the Methemoglobin in the assay filed under Homo sapiens [2] was 43.8% and 22.3%; in the assay filed under Homo sapiens [3], 34.2%.

Turning to `Nc1cc(O)c(O)c2cccnc12` [5,6-DIHYDROXY-8-AMINOQUINOLINE], the Methemoglobin was found to be 22.3% in the assay filed under Homo sapiens [3] and 4.8% in the assay listed under Homo sapiens [4].

Take `COc1cc(NC(C)CCCN)c2ncccc2c1O` (stereo unspecified) [5-HYDROXYPRIMAQUINE]: the Methemoglobin in the assay filed under Homo sapiens [3] was found to be 12.8%; in the assay filed under Homo sapiens [4] it was 3.4%.
